These results are taken from ChEMBL document CHEMBL4825676, “Design and biological evaluation of cinnamic and phenylpropionic amide derivatives as novel dual inhibitors of HIV-1 protease and reverse transcriptase” (Eur J Med Chem, 2021).

Assay [1] deals with Human immunodeficiency virus 1. Description: Antiviral activity against HIV1 NL4-3 Env-deficient VSV-G pseudotyped virus infected in human SUP-T1 cells assessed as inhibition of late stage viral production when host cells were infected with compound pretreated viral particles at 10 uM measured after 48 hrs by luciferase assay relative to control. The assay is classed as functional. To be noted: Human immunodeficiency virus 1, NL4-3, SUP-T1. Put shortly: (§1)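 Late-stage assay: VSV-G pseudotyped HIV-1 was made by co-transfecting 293T cells with pNL4-3-E⁻R⁻ (or DRV-resistant variants) plus pHCMV-G. Inhibitors in DMSO were added to the medium 5 h post-transfection. After 48 h at 37 °C, supernatant virus infected SupT1 cells for 48 h, and luciferase was read in the newly infected cells. Quintuplicate; inhibition at one fixed concentration and EC50.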

Assay [2] has as its system Human immunodeficiency virus 1. Description: Antiviral activity against HIV1 NL4-3 VSV-G pseudotyped virus infected in human SUP-T1 cells assessed as inhibition of early stage viral production at 10 uM measured after 48 hrs by luciferase assay relative to control. It is filed as functional. To be noted: Human immunodeficiency virus 1, NL4-3, SUP-T1. Summed up: (§2)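 Early-stage assay: SupT1 cells (1 × 10⁵/mL) were infected with VSV-G-pseudotyped HIV-1(NL4-3), and compounds were added afterward, with final DMSO held at 1% (v/v). After 48 h the cells were lysed and firefly luciferase activity was measured. Quintuplicate; inhibition at one fixed concentration and EC50.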

The target of assay [3] is Human immunodeficiency virus type 1 reverse transcriptase (Human immunodeficiency virus 1, UniProt Q72547). Description: Inhibition of wild type HIV-1 NL4-3 reverse transcriptase using random mRNA as template and GADPH as primer measured at 42 degreeC for 5 mins, 95 degreeC for 10sec and 60 degreeC for 60 sec by qRT-PCR analysis. (In qPCR the cycle at which signal appears reflects the starting amount.)

Assay [4] deals with Human immunodeficiency virus type 1 protease (Human immunodeficiency virus 1, UniProt Q72874). Description: Inhibition of wild type HIV1 protease expressed in Escherichia coli using Arg-Glu (EDANS)-Ser-Gln-Asn-Tyr-Pro-Ile-Val-Gln-Lys(DABCYL)-Arg as substrate preincubated for 20 to 30 mins followed by substrate addition and measured for 10 mins by FRET assay. Put shortly:
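Recombinant HIV-1 PR was expressed in E. coli and purified. It was mixed with inhibitor (DMSO stock) for 20–30 min at room temperature before addition of the EDANS/DABCYL-labelled peptide. Buffer: 0.1 M sodium acetate, 1 M NaCl, 1 mM EDTA, 1 mM DTT, 2% DMSO, 1 mg/mL BSA, pH 4.7. Triplicate; mean of three independent experiments.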

For assay [5], the system named is Human immunodeficiency virus 1. Description: Antiviral activity against HIV1 NL4-3 Env-deficient VSV-G pseudotyped virus infected in human SUP-T1 cells assessed as inhibition of late stage viral production when host cells were infected with compound pretreated viral particles measured after 48 hrs by luciferase assay. The assay is classed as functional, organism-based. Conditions: Human immunodeficiency virus 1, NL4-3, SUP-T1. Summed up:
as §1

For assay [6], the system named is Human immunodeficiency virus 1. Description: Antiviral activity against HIV1 NL4-3 VSV-G pseudotyped virus infected in human SUP-T1 cells assessed as inhibition of early stage viral production measured after 48 hrs by luciferase assay. The assay is classed as functional, organism-based. To be noted: Human immunodeficiency virus 1, NL4-3, SUP-T1, 48 h. Put shortly:
as §2

Assay [7] is described as follows: Ratio of antiviral activity against HIV1 NL4-3 Env-deficient VSV-G pseudotyped virus infected in human SUP-T1 cells assessed as inhibition of late stage viral production when host cells were infected with compound pretreated viral particles to antiviral activity against HIV1 NL4-3 VSV-G pseudotyped virus infected in human SUP-T1 cells assessed as inhibition of early stage viral production. It is filed as functional, Human immunodeficiency virus 1. Put shortly: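 Ratio taken from single-round VSV-G pseudotyped HIV-1(NL4-3) luciferase assays in SupT1 cells (quintuplicate). It is late-stage inhibition (compound given to producer 293T cells after transfection) divided by early-stage inhibition (compound added after SupT1 infection), or the reverse.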

Take `CC(C)CN(C[C@@H](O)[C@H](Cc1ccccc1)NC(=O)O[C@H]1CO[C@H]2OCC[C@H]21)S(=O)(=O)c1ccc(N)cc1`: the values for the inhibition at 10 µM in assay [1] and in assay [2] were 99% and 2%, respectively.
In the case of `CCCN(C[C@@H](O)[C@H](Cc1ccccc1)NC(=O)CCc1cc(OC)c(O)cc1OC)S(=O)(=O)c1ccc(OC)cc1`, the IC50 (usually the concentration that inhibits the measured activity by half) is 6.5 nM in assay [3] and 86.4 nM in assay [4].
As to `COc1ccc(S(=O)(=O)N(C[C@@H](O)[C@H](Cc2ccccc2)NC(=O)CCc2cc(OC)c(O)cc2OC)C2CC2)cc1`, the figures for the IC50 in assay [3] and in assay [4] were 9 nM and 161 nM, respectively.
Turning to `COc1ccc(S(=O)(=O)N(C[C@@H](O)[C@H](Cc2ccccc2)NC(=O)CCc2cc(OC)c(O)cc2OC)C(C)C)cc1`, the IC50 in assay [3] turned out to be 299 nM; in assay [4], 70.1 nM.
Regarding `CSc1ccc(S(=O)(=O)N(CC(C)C)C[C@@H](O)[C@H](Cc2ccccc2)NC(=O)CCc2ccc(O)c(O)c2)cc1`, the EC50 (commonly the concentration that produces a half-maximal response) came to 2310 nM in assay [5] and 8320 nM in assay [6]. The IC50 in assay [3] came out at 0.43 nM; in assay [4], 2.02 nM. Besides, the inhibition (in general, the percentage by which the read-out fell short of the control) at 10 µM in assay [1] turned out to be 97%; in assay [2] it was 68%. The Ratio in assay [7] worked out at 1.43.
For the compound `COc1cc(/C=C/C(=O)N[C@@H](Cc2ccccc2)[C@H](O)CN(CC(C)C)S(=O)(=O)c2ccc(N)cc2)cc(OC)c1O`, the EC50 in assay [5] is 37400 nM; in assay [6] it was 68000 nM. The results for the IC50 in assay [3] and in assay [4] were 1.5 nM and 144 nM, respectively. The inhibition at 10 µM in assay [1] worked out at 30%; in assay [2], 14%. In addition, the Ratio in assay [7] came to 2.14.
In the case of `O=C1Nc2ccc(Cl)cc2[C@@](C#CC2CC2)(C(F)(F)F)O1` [EFAVIRENZ], the inhibition at 10 µM was 15% in assay [1] and 85% in assay [2].
